# Screening data from PubChem BioAssay.
# S1P4 ag – activates the human S1P4 receptor | activation, % at 4.98 µM | AID 1509 | 220,000 tested, 0.35% active | S1P4-expressing cell line, agonist reporter assay | O95977; in the data active means activation above about 11%;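 further: 0% = DMSO vehicle and 100% = reference agonist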
# NPY Y1 blocker – blocks the human neuropeptide Y Y1 receptor | AID 1040 | 200,000 tested, 1% active | HEK293-CNG Y1 cells, membrane potential fluorescence; NPY at EC95, then isoproterenol | inhibition, % at 3.6 µM;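 active means inhibition above the campaign mean inhibition of all tested compounds plus 3 SD, cut at about 20% in these data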;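 further: 0% = DMSO wells given NPY plus isoproterenol and 100% = isoproterenol alone without NPY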
# Target sequence (P25929 whole entry, looked up): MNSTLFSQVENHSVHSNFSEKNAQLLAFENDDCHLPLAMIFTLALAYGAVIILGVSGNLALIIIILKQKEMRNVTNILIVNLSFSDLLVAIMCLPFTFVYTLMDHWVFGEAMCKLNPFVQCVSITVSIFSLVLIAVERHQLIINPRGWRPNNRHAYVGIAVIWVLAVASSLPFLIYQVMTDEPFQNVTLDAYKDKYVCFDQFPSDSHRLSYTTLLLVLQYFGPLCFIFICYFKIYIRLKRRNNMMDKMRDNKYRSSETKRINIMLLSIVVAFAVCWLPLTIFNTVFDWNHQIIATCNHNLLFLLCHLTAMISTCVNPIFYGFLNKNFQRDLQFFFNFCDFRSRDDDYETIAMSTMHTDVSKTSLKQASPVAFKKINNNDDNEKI
#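 Material: HEK293 Y1/CNG channel cell line | Also added: NPY (25 nM), isoproterenol (1 µM), Ro 20-1724 (25 µM) | Compound: One concentration, 3.6 µM, in 0.4% DMSO | Schedule: 3 h dye uptake, 1 h room-temperature compound, 45 min post-isoproterenol | Signal: Membrane-potential fluorescent dye readout | Read-out: % inhibition of NPY effect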
# S1P4 antag – antagonists of human S1P4 receptor; inhibition, % at 4.98 µM; AID 1510; O95977; S1P4-expressing cells, antagonist mode, reporter read-out; 220,000 tested, 0.26% active; in the data active means inhibition above about 29%;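 further: 0% = wells stimulated with agonist and 100% = vehicle wells without agonist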
# NPY Y2 blocker – NPY-Y2 (human) receptor antagonism; 140,000 tested, 0.99% active; P49146; NPY-Y2 expressing cells, antagonist mode; inhibition, % at 2.7 µM; AID 793; in the data active means inhibition above about 17%;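 further: 0% = vehicle with agonist challenge and 100% = reference antagonist with challenge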
# Target sequence (P49146 whole entry, looked up): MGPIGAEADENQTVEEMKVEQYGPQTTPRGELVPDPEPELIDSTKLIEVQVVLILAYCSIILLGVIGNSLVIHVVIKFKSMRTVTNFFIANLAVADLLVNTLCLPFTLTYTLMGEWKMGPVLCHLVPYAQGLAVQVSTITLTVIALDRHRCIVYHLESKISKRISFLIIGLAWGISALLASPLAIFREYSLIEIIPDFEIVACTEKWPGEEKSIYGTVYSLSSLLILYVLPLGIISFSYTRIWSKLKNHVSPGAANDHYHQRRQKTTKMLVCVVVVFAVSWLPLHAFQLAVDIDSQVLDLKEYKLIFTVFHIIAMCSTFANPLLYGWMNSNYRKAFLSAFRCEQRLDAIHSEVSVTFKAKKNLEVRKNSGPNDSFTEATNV
# NPY2 pot ag – potentiators or agonists of human neuropeptide Y receptor Y2; P49146; cells expressing NPY-Y2, potentiator/agonist read-out; activation, % at 3.6 µM; 220,000 tested, 0.45% active; AID 1359; in the data active means activation above about 27%;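 further: cells stimulated with NPY near EC25 plus isoproterenol at EC100; 0% = vehicle plus submaximal agonist and 100% = vehicle plus saturating agonist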
# NPY1 pot ag – potentiators or agonists of human neuropeptide Y receptor Y1 | 220,000 tested, 0.37% active | activation, % at 3.6 µM | AID 1304 | NPY-Y1 expressing cells, potentiator/agonist activation; in the data active means activation above about 33%, passing the limit was not always enough;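 further: cells stimulated with NPY at EC10 then isoproterenol at EC100; 0% = low agonist plus stimulus and 100% = saturating agonist plus stimulus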
# NPY-Y1 confirm – confirmation of human NPY-Y1 receptor potentiators or agonists; shares compounds with NPY1 pot ag; cell-based NPY-Y1 potentiator/agonist assay; activation, % at 3.6 µM; 280 tested, 20% active; in the data active means activation above about 45%;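 further: cells challenged with NPY at its EC10 plus isoproterenol stimulus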
# NPY-Y2 counter – potentiates or activates NPY-Y2, counter-screen for NPY-Y1 hits; HEK293-CNG cells, membrane-potential fluorescence (FLIPR), 1536-well; 280 tested, 20% active; shares compounds with NPY1 pot ag; activation, % at 3.6 µM; in the data active means activation above about 33%
# NPY-Y1 ag – activates human NPY-Y1, counter-screen for NPY-Y1 potentiators; 280 tested, 50% active; activation, % at 3.6 µM; shares compounds with NPY1 pot ag; HEK293 Y1-CNGC, membrane potential fluorescence, agonist mode;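 active means percent activation above the mean of DMSO-only control wells plus 3 SD of those wells, cut at about 18% in these data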;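 further: cells challenged with isoproterenol plus Ro 20-1724 with no NPY in test wells; Y1 agonism lowers isoproterenol-driven cAMP and reduces probe fluorescence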
# NPY-Y2 ag – activates human NPY-Y2, counter-screen for NPY-Y1 hits; shares compounds with NPY1 pot ag; HEK293 Y2-CNGC, membrane potential fluorescence, agonist mode; activation, % at 3.6 µM; 280 tested, 67% active;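 active means activation above the solvent-only control wells' mean plus 3 SD, cut at about 11% in these data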;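 further: 0% = DMSO with isoproterenol and 100% = 40 nM NPY maximal response; agonism lowers cAMP so well fluorescence drops in active wells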
# CNGC counter – counter-screen for NPY-Y1 potentiators or agonists: CNG channel inhibitors | shares compounds with NPY1 pot ag | HEK293-CNG parental, isoproterenol cAMP, membrane potential fluorescence | inhibition, % at 3.6 µM | 280 tested, 42% active;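 active means inhibition above the mean of stimulated solvent-only control wells plus 3 SD, cut at about 22% in these data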;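 further: 0% = isoproterenol-stimulated DMSO wells and 100% = unstimulated DMSO wells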
# * hit, by the source's call; · = not tested or not shown. A selection: hits, their analogues and other compounds. The true share with any hit is near 2.4%.
SMILES,S1P4 ag,NPY Y1 blocker,S1P4 antag,NPY Y2 blocker,NPY2 pot ag,NPY1 pot ag,NPY-Y1 confirm,NPY-Y2 counter,NPY-Y1 ag,NPY-Y2 ag,CNGC counter
O=C1N(C2CCCC2)C[C@@H]2C[C@@H](c3cn[nH]c3-c3ccc(Cl)cc3)N3CCC[C@@]123,0.0,-6.6,7.8,·,3.7,39.0*,49.1*,24.6,31.6*,31.1*,41.6*
N#C/C(=C(/O)c1ccc([N+](=O)[O-])s1)c1nc2ccccc2[nH]1,0.3,·,3.2,·,26.9,48.3*,14.5,22.2,1.7,28.5*,-6.4
CCOC(=O)/C=C/C(=O)Nc1ccc(Oc2ccccc2)cc1,-0.9,-10.5,17.8,·,6.0,38.6*,17.9,11.9,16.5,18.8*,25.2*
O=c1c2ccccc2nnn1COc1ccc(Cl)cc1Br,-1.2,8.6,-4.3,·,4.2,14.8,·,·,·,·,·
CCOc1ccc(N2C(=O)C(CC(=O)Nc3ccc(F)cc3)N(Cc3ccccn3)C2=S)cc1 (centres undefined),2.2,-11.7,-12.2,·,10.8,42.1*,46.8*,32.3,35.1*,46.5*,41.0*
CCN(CC)S(=O)(=O)c1cccc(C(=O)NC(C)C(c2cccs2)N2CCCC2)c1 (centres undefined),-0.7,-3.2,-9.9,·,5.4,3.3,·,·,·,·,·
COC(=O)c1cnn(-c2ccccc2)c1-n1cccc1C=O,-0.3,-3.2,-5.8,·,-18.4,-0.4,·,·,·,·,·
CCn1ccnc1CN1CCc2c([nH]c3ccccc23)C1C(C)(C)C (centres undefined),0.1,-5.0,10.2,·,14.6,34.2*,16.2,11.0,7.5,21.9*,11.5
COc1ccc(/C=N/NC(=O)c2cccc(NC(=O)c3ccccc3Cl)c2)c(OC)c1,1.7,-2.7,0.3,·,-5.0,11.4,·,·,·,·,·
CCCNC(=O)C1=C(C)C(=O)OC12CCC(C)CC2 (centres undefined),-0.2,2.2,1.6,-1.2,3.6,25.9,·,·,·,·,·
CCOC(=O)C(C)(C)N(Cc1cccc(C)c1)S(=O)(=O)c1ccc(Cl)c([N+](=O)[O-])c1,-1.1,-9.1,-0.2,-3.4,27.4,66.0*,33.9,28.6,38.7*,30.7*,46.1*
Cc1cc(C)cc(OCC(O)CN2CCN(Cc3ccc4c(c3)OCO4)CC2)c1 (centres undefined),-0.1,-2.0,-16.4,·,11.4,50.0*,-15.2,-4.1,-2.6,8.2,-11.4
COc1ccccc1CNC(=O)CN1C(=O)CSc2ccc(S(=O)(=O)N3CCCC3)cc21,0.5,3.3,-34.0,·,-8.6,4.0,·,·,·,·,·
CCOc1ccccc1CNCc1ccc(C(=O)O)cc1,-0.6,-3.6,3.1,·,-11.1,-4.0,·,·,·,·,·
CCOC(=O)N1CCN(C(=O)CN(C2CCCCC2)S(=O)(=O)c2c(C)cc(C)cc2C)CC1,0.7,2.7,5.2,1.4,-21.1,70.9*,-6.5,-4.8,-12.6,4.3,-8.4
Cn1c(C(C#N)C2=C(Cl)C(=O)N(c3ccccc3)C2=O)nc2ccccc21 (centres undefined),1.9,-17.3,-0.3,-6.8,29.9,36.0*,70.5*,59.6*,83.3*,72.5*,57.6*
CC(CCn1cccn1)NC(=O)CCc1nnc(C2CCCCC2)o1 (centres undefined),2.5,-4.2,6.3,·,-0.6,15.6,·,·,·,·,·
CC(C)CN(Cc1cc(=O)oc2cc(-c3ccccc3)c(O)cc12)CC(C)C,-0.6,·,1.6,·,-26.6,-1.4,·,·,·,·,·
CN(C(=O)CCl)C1CCCc2ccccc21 (centres undefined),2.3,8.6,-3.3,·,2.9,-19.0,·,·,·,·,·
C/C(=N\Nc1ccc(C(=O)c2c(C)cc3ccccn23)cc1[N+](=O)[O-])c1ccc(O)cc1,-1.8,·,6.7,·,9.1,61.8*,9.4,10.2,6.0,12.4*,3.9
COc1ccc(N2C(=O)CSC2c2ccccc2[N+](=O)[O-])cc1 (centres undefined),4.5,-4.5,1.9,·,10.5,-7.9,·,·,·,·,·
O=C(/C=C/c1ccc([N+](=O)[O-])cc1)N(c1ccccn1)C1CCCCC1,1.4,2.6,-5.9,·,-11.4,10.0,·,·,·,·,·
O=C(CS(=O)Cc1ccccc1Cl)Nc1ccccc1Cl (centres undefined),-0.9,4.9,-2.7,·,4.2,8.3,·,·,·,·,·
O=C(O)CC12CC3CC(C1)CC(n1ncc(N4CCC5(CC4)OCCO5)c(Cl)c1=O)(C3)C2,0.6,·,-7.8,·,12.8,32.0,·,·,·,·,·
CCN1CCCC1CNC(=O)c1ccc(Sc2ccccc2Cl)c([N+](=O)[O-])c1 (centres undefined),1.2,5.7,4.8,·,23.2,36.1*,32.0,23.5,22.6*,30.3*,34.3*
SMILES,S1P4 ag,NPY Y1 blocker,S1P4 antag,NPY Y2 blocker,NPY2 pot ag,NPY1 pot ag,NPY-Y1 confirm,NPY-Y2 counter,NPY-Y1 ag,NPY-Y2 ag,CNGC counter
COc1ccc(CC(=O)NCc2nnc(SCc3ccc(C)cc3)n2C)cc1,-0.2,-3.9,-13.1,1.4,5.3,7.2,·,·,·,·,·
O=C(Nc1ccccc1)C1CC=CCC1C(=O)OCC1CCCO1 (centres undefined),0.9,-1.5,-5.1,-0.3,10.3,54.6*,-3.2,-6.4,-1.3,-1.2,-0.6
Cc1ccc(-c2nnc(-c3ccc(NC(=O)Cc4cccs4)cc3)o2)cc1,0.3,3.3,-40.4,0.3,-0.3,49.5*,-21.9,-9.3,-12.8,2.6,-0.1
CC(C)Cn1nnc2c(=O)oc3ccccc3c21,0.4,1.1,-3.7,-0.3,13.7,59.7*,38.4,24.1,24.7*,22.7*,22.2*
CCC(C)C1C(C#N)=C(N)Oc2n[nH]c(-c3ccccc3)c21 (centres undefined),-2.3,-3.5,7.1,2.6,23.5,39.9*,27.2,17.3,26.9*,23.1*,17.3
O=C(c1ccccc1)N1CCN(S(=O)(=O)c2cccc(NS(=O)(=O)c3ccccc3)c2)CC1,0.8,-2.4,-0.5,·,-11.9,-11.0,·,·,·,·,·
COc1ccc(C(=O)C2CCCN(Cc3cccn3-c3nccs3)C2)cc1F (centres undefined),0.1,20.1,-3.3,·,-3.4,-19.0,·,·,·,·,·
